Measured values: paper PMC2745822 (The Journal of pharmacology and experimental therapeutics, 2008)
Positions count from the first letter of the chain named. Where two headings read alike, the source gives them in different places.

Columns and labels:
M1 mAChR = target: T1, M1 mAChR (Rattus norvegicus, UniProt P08482); assay: Calcium mobilization selectivity assay, CHO K1 cells expressing M1; type: cell-based; settings: 30 µM compound
T1 sequence (P08482 1-460): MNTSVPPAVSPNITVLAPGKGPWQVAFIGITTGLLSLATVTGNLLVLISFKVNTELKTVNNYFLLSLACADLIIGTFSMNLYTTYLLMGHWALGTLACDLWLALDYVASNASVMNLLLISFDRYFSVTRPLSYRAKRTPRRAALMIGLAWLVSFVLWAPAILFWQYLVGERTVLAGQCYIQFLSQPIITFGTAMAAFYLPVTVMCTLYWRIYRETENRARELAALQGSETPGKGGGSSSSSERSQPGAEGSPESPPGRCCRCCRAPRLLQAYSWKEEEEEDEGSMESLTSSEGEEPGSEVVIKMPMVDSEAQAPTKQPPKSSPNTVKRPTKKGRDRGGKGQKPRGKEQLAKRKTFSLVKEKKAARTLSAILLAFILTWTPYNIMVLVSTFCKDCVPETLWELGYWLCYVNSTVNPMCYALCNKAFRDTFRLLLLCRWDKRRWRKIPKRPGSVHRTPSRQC
Summary of the method: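 CHO K1 cells stably expressing rat M1 or human M3 or M5, coupled through endogenous Gq. Seeded 50,000 cells/well and held overnight in antibiotic-free medium at 37°C/5% CO2. Loaded with 2 µM Fluo-4 AM for 45 min at 37°C in HBSS/20 mM HEPES/2.5 mM probenecid, pH 7.4. […] Three independent experiments.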

[1] = target: T2, human M4 muscarinic receptor (Homo sapiens, UniProt P08173)
T2 sequence (P08173 1-479): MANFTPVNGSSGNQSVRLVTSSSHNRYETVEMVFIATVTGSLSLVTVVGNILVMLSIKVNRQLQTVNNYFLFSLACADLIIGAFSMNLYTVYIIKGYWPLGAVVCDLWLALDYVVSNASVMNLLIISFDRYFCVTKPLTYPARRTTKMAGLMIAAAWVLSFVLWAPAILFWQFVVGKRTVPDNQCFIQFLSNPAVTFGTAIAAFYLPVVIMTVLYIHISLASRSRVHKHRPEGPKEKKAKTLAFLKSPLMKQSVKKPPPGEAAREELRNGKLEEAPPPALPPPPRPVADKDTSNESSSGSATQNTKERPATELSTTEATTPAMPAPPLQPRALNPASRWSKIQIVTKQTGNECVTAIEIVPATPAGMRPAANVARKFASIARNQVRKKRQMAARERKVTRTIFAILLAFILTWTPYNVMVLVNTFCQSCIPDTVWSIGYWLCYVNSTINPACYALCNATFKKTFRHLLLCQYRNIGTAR

rat M4 mAChR = target: T3, rat M4 mAChR (Rattus norvegicus, UniProt P08485); type: cell-based; settings: for EC50: potentiation of an EC20 concentration of ACh
T3 sequence (P08485 1-478): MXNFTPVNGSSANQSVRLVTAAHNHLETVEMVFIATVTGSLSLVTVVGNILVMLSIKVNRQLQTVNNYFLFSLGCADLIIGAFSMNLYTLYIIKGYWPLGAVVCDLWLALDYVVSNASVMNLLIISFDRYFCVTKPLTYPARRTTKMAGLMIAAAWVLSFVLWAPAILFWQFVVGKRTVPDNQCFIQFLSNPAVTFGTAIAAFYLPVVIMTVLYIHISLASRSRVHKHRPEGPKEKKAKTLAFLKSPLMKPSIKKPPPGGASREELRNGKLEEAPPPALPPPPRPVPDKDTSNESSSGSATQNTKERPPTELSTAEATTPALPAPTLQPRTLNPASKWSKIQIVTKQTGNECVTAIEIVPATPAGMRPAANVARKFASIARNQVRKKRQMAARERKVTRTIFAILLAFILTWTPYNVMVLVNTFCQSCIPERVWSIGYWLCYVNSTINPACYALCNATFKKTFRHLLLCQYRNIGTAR

M1 = target: T4, M1 (Homo sapiens, UniProt P11229); assay: Millipore GPCR Profiler functional screen, M1; type: cell-based; settings: full agonist CRC
T4 sequence (P11229 1-460): T1 sequence (P08482 1-460) with V5A, S254T, S309P, K320R, G337A, V413I

M2 mAChR = target: T5, M2 mAChR (Homo sapiens, UniProt P08172); assay: Calcium mobilization selectivity assay, CHO K1 cells expressing M2-Gqi5; type: cell-based; settings: 30 µM compound
T5 sequence (P08172 1-466): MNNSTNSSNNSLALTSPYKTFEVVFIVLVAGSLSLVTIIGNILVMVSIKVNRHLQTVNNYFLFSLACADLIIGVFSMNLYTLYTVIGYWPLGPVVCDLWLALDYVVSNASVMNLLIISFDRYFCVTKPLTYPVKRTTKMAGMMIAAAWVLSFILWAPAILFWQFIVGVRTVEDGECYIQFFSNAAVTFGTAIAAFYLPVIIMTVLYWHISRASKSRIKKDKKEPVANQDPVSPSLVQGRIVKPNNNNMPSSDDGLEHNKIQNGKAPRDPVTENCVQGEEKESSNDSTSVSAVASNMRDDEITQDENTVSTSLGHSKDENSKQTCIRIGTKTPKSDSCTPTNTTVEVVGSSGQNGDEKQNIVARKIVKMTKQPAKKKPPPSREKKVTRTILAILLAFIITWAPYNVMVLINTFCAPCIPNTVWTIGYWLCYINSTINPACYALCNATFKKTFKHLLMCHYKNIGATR
Summary of the method: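 CHO K1 cells stably co-expressing human M2 and chimeric Gqi5, grown with 500 µg/ml hygromycin B. Seeded 60,000 cells/well and kept overnight in antibiotic-free medium at 37°C/5% CO2. Loaded with 2 µM Fluo-4 AM for 45 min at 37°C in HBSS/HEPES/probenecid buffer, pH 7.4. […] Three independent experiments.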

Cc1cc(C)c2c(N)c(C(=O)NCc3ccc4c(c3)OCO4)sc2n1 [VU0152099, 3-amino-N-(benzo[d][1,3]dioxol-5-ylmethyl)-4,6-dimethylthieno[2,3-b]pyridine carboxamide]
shift in the ACh CRC at M1 (M1 mAChR): No shift in the ACh CRC was observed | leftward shift in the ACh CRC ([1]; 10 µM compound): ≈ 30 fold | maximal response to ACh ([1]; in presence of compound): approximately 130% | maximal leftward shift of the ACh CRC (rat M4 mAChR; 30 µM compound): 30 fold | response in the absence of an ACh EC20 (agonist activity) (rat M4 mAChR; compound alone): neither VU0152099 nor VU0152100 elicited a response | Rat M4 Ach -Fold Shift (rat M4 mAChR; leftward shift of ACh CRC, average of at least three determinations): 29.7 fold | EC50 (rat M4 mAChR; read-out: M4 PAM activity EC50): 403 nM | EC50 (rat M4 mAChR; read-out: Rat M4 EC50, average of at least three determinations): 400 nM | potentiator activity at M1 (M1): had no potentiator activity at M1 | shift in the ACh CRC at M2-Gqi5 (M2 mAChR): No shift in the ACh CRC was observed
